# Laboratory results reported in ChEMBL document CHEMBL5712920, “The histone methyltransferase inhibitor A-366 enhances hemoglobin expression in erythroleukemia cells upon co-exposure with chemical inducers in culture” (J Biol Res (Thessalon), 2021).
# The source made the active and inactive calls. No cut-off for these calls is given here.
# Assays:
# FLC clone 745 [1] = experiment: Induction of cell cycle arrest in mouse FLC clone 745 cells assessed as accumulation cells at G2/M phase at 10^-6 M after 48 hrs by PI staining based flow cytometric analysis (reference value: 28.15%); format: functional; conditions: dose 1 10^-6M, at 1 µM
# Summary of the method: (§1)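 MEL cells plated at 5 × 10^5 per well and synchronized by serum deprivation for 24 h. Cells then incubated with compound at 10−6 M, alone or with HMBA 5 × 10−3 M, for 24, 48 and 72 h. Fixed in 70% ethanol overnight at 4 °C, stained with propidium iodide, and DNA content measured by flow cytometry to assign subG1, G1, S, G2/M and >4N fractions.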
# FLC clone 745 [2] = experiment: Induction of cell cycle arrest in mouse FLC clone 745 cells assessed as accumulation cells at > 4N phase at 10^-6 M after 24 hrs by PI staining based flow cytometric analysis (reference value: 13.47%); format: functional; conditions: dose 1 10^-6M, at 1 µM; summary of the method: as §1
# FLC clone 745 [3] = experiment: Induction of cell cycle arrest in mouse FLC clone 745 cells assessed as accumulation cells at subG1 phase at 10^-6 M after 48 hrs by PI staining based flow cytometric analysis (reference value: 9.79%); format: functional; conditions: dose 1 10^-6M, at 1 µM; summary of the method: as §1
# FLC clone 745 [4] = experiment: Induction of cell cycle arrest in HMBA-stimulated mouse FLC clone 745 cells assessed as accumulation cells at S phase at 10^-6 M after 48 hrs by PI staining based flow cytometric analysis (reference value: 31.43%); format: functional; conditions: dose 1 10^-6M, at 1 µM; summary of the method: as §1
# K562 [5] = experiment: Induction of apoptosis in human K562 cells assessed as effect on Bax mRNA expression level at 1 to 10 uM cells after 48 hrs by qPCR analysis; format: toxicity, cell-based; conditions: k562, 48 h, dose 1-10 µM
# Summary of the method: (§2)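 K562 cells at 10^5 cells/ml grown without compound (control) or with 10−6 M or 10−5 M compound for 48 h. Total RNA isolated, then checked by gel electrophoresis and spectrophotometry. Transcripts quantified by qPCR.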
# FLC clone 745 [6] = experiment: Induction of cell cycle arrest in HMBA-stimulated mouse FLC clone 745 cells assessed as accumulation cells at G2/M phase at 10^-6 M after 24 hrs by PI staining based flow cytometric analysis (reference value: 9.52%); format: functional; conditions: dose 1 10^-6M, at 1 µM; summary of the method: as §1
# FLC clone 745 [7] = experiment: Inhibition of G9a/GLP in HMBA-stiumulated mouse FLC clone 745 cells assessed as increase in HBB protein expression at 10^-6 M after 48 hrs by Western blot analsysis; format: cell-based; conditions: dose 1.0 10^-6M
# Summary of the method: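 MEL cells treated for 48 h with HMBA 5 × 10−3 M plus compound at 10−6 M. About 10^6 cells lysed in Tris/NaCl/2% SDS, sonicated, and protein quantified by BCA. 20 µg run on a 12% SDS-PAGE gel and transferred to PVDF. Membrane probed overnight at 4 °C with anti-hemoglobin β/γ/δ/ε, with β-tubulin as loading control, then HRP secondary for 1 h at room temperature.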
# FLC clone 745 [8] = experiment: Induction of cell cycle arrest in HMBA-stimulated mouse FLC clone 745 cells assessed as accumulation cells at S phase at 10^-6 M after 24 hrs by PI staining based flow cytometric analysis (reference value: 21.59%); format: functional; conditions: dose 1 10^-6M, at 1 µM; summary of the method: as §1
# K562 [9] = experiment: Induction of apoptosis in human K562 cells assessed as effect on Bcl-2 mRNA expression level at 1 to 10 uM cells after 48 hrs by qPCR analysis; format: toxicity, cell-based; conditions: k562, 48 h, dose 1-10 µM; summary of the method: as §2
# FLC clone 745 [10] = experiment: Induction of cell cycle arrest in mouse FLC clone 745 cells assessed as accumulation cells at S phase at 10^-6 M after 72 hrs by PI staining based flow cytometric analysis (reference value: 24.02%); format: functional; conditions: dose 1 10^-6M, at 1 µM; summary of the method: as §1
# FLC clone 745 [11] = experiment: Induction of cell cycle arrest in HMBA-stimulated mouse FLC clone 745 cells assessed as accumulation cells at G1/G0 phase at 10^-6 M after 24 hrs by PI staining based flow cytometric analysis (reference value: 17.28%); format: functional; conditions: dose 1 10^-6M, at 1 µM; summary of the method: as §1
# [12] = Inhibition of G9a/GLP in HMBA-stiumulated mouse FLC clone 745 cells assessed as increase in erythroid differentiation at IC50 concentration measured after 72 hrs by benzidine-H2O2 based assay (reference value: 69.6%); conditions: condition erythroleukemia
# FLC clone 745 [13] = experiment: Induction of cell cycle arrest in mouse FLC clone 745 cells assessed as accumulation cells at G1/G0 phase at 10^-6 M after 24 hrs by PI staining based flow cytometric analysis (reference value: 19.61%); format: functional; conditions: dose 1 10^-6M, at 1 µM; summary of the method: as §1
# [14] = Cytotoxicity against mouse FLC clone 745 cells assessed as reduction in cell viability measured after 48 hrs by Neubauer chamber based microscopic analysis; format: toxicity
# FLC clone 745 [15] = experiment: Induction of cell cycle arrest in mouse FLC clone 745 cells assessed as accumulation cells at G1/G0 phase at 10^-6 M after 48 hrs by PI staining based flow cytometric analysis (reference value: 25.43%); format: functional; conditions: dose 1 10^-6M, at 1 µM; summary of the method: as §1
# FLC clone 745 [16] = experiment: Induction of cell cycle arrest in mouse FLC clone 745 cells assessed as accumulation cells at subG1 phase at 10^-6 M after 72 hrs by PI staining based flow cytometric analysis (reference value: 9.87%); format: functional; conditions: dose 1 10^-6M, at 1 µM; summary of the method: as §1
compound,measurement,setting,value
COc1cc2c(cc1OCCCN1CCCC1)N=C(N)C21CCC1,Activity,FLC clone 745 [1],22.21%
same,Activity,FLC clone 745 [2],9.49%
same,Activity,FLC clone 745 [3],18.28%
same,Activity,FLC clone 745 [4],28.62%
same,Activity,K562 [5],Non-Toxic
same,Activity,FLC clone 745 [6],6.93%
same,inhibition,FLC clone 745 [7],Active
same,Activity,FLC clone 745 [8],1.26%
same,Activity,K562 [9],Non-Toxic
same,Activity,FLC clone 745 [10],23.1%
same,Activity,FLC clone 745 [11],12.13%
same,inhibition (INH),[12],76.6%
same,Activity,FLC clone 745 [13],20.43%
same,IC50 at 48 h,[14],> 100 µM
same,Activity,FLC clone 745 [15],21%
same,Activity,FLC clone 745 [16],39.53%
